# Assay results from ChEMBL document CHEMBL1156009, “Eleven amino acid glucagon-like peptide-1 receptor agonists with antidiabetic activity” (J Med Chem, 2009).
# Activity calls are given as the source filed them. The calls are words filed in the database; no cut-off is given here. Square brackets hold non-standard residues; d marks the D form. Peptide text beside a SMILES is read from it. Bip(2'-Et-4'-OMe) = CCc1cc(OC)ccc1-c1ccc(C[C@H](N)C(=O)O)cc1; Bip(2'-Me) = Cc1ccccc1-c1ccc(C[C@H](N)C(=O)O)cc1; αMePhe(2-F) = C[C@](N)(Cc1ccccc1F)C(=O)O; αMeF = C[C@](N)(Cc1ccccc1)C(=O)O; Aib = CC(C)(N)C(=O)O
# Experiments:
# [1] = molecular target: T1, Glucagon-like peptide 1 receptor (Homo sapiens, UniProt P43220); test: Agonist activity at human GLP1R expressed in CHO cells assessed as stimulation of intracellular [3H]cAMP accumulation after 30 mins by scintillation proximity assay; type: functional, cell-based
# T1 sequence (P43220 whole entry): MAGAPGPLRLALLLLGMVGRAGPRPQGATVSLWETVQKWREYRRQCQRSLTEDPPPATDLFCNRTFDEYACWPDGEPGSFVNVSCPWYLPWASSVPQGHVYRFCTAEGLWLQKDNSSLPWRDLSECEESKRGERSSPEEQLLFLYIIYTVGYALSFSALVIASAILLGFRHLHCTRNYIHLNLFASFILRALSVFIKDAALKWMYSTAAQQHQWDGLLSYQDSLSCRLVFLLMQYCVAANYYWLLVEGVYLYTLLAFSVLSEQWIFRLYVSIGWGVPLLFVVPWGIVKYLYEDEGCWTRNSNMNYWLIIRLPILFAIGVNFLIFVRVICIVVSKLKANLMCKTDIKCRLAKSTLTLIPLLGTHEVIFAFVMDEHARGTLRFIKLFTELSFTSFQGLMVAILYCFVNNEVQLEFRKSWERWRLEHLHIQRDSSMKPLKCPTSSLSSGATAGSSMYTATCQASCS
# Method in brief: (§1)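 CHO cells stably expressing human or mouse GLP-1R, grown in F-12 with 10% FBS plus Geneticin (0.4 mg/mL human, 1 mg/mL mouse), plated 2×10^4/well overnight. Half-log dilutions made in DMSO, then in DPBS with 0.1 mM IBMX and 0.05% BSA (final 1% DMSO). Cells exposed 30 min. cAMP read by SPA and converted to pmol via standard curve. Duplicates, at least three separate runs.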
# [2] = molecular target: T1, Glucagon-like peptide 1 receptor; test: Agonist activity at human GLP1R expressed in CHO cells assessed as stimulation of intracellular [3H]cAMP accumulation at 1 to 100 nM after 30 mins by scintillation proximity assay in presence of GLP1R antagonist truncated exendin-4(9-39); type: functional, cell-based; method in brief: as §1
# [3] = molecular target: T1, Glucagon-like peptide 1 receptor; test: Displacement of [125I]GLP1 from human GLP1R expressed in CHO cells; type: cell-based
# [4] = molecular target: T2, Glucagon-like peptide 1 receptor (Mus musculus, UniProt O35659); test: Agonist activity at mouse GLP1R expressed in CHO cells assessed as stimulation of intracellular [3H]cAMP accumulation by scintillation proximity assay; type: functional, cell-based; method in brief: as §1
# T2 sequence (O35659 whole entry): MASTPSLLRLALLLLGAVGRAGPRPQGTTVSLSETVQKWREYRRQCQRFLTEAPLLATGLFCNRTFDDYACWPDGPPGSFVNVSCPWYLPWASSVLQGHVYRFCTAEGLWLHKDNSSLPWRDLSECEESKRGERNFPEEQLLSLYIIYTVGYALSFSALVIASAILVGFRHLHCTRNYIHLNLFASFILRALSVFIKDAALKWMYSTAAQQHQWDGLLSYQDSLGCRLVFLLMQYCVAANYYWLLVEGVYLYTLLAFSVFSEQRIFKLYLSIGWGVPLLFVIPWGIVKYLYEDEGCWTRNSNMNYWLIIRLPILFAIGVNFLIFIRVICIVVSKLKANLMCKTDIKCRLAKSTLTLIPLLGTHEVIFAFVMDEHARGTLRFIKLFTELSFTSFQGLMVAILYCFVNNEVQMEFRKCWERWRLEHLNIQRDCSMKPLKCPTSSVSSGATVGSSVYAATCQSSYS
# [5] = Agonist activity at VIP receptor; type: functional
# Mus musculus [6] = test: Antidiabetic activity in insulin-resistant ob/ob mouse assessed as increase in plasma insulin level at 300 nmol/kg, sc administered 30 mins before glucose infusion measured after 30 mins of glucose challenge by intraperitoneal glucose tolerance test; type: functional, organism-based
# Method in brief: (§2)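 Male ob/ob mice, 19 weeks old, 6 per group, randomized on fed glucose and body weight. After an 18 h fast, single sc dose in 1:1 propylene glycol/20 mM sodium phosphate pH 7.4 (0.1 mL/100 g) at -30 min. 2 g/kg glucose (50%) given ip at time 0. Tail bleeds at 0, 30, 60, 120 and 180 min into K-EDTA. Glucose measured on analyzer, insulin by ultrasensitive mouse ELISA. ANOVA with Dunnett's test versus vehicle.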
# Glucagon receptor = Glucagon receptor (Homo sapiens, UniProt P47871); test: Agonist activity at glucagon receptor; type: functional
# Chain of Glucagon receptor (P47871 whole entry, the tested form may be a part): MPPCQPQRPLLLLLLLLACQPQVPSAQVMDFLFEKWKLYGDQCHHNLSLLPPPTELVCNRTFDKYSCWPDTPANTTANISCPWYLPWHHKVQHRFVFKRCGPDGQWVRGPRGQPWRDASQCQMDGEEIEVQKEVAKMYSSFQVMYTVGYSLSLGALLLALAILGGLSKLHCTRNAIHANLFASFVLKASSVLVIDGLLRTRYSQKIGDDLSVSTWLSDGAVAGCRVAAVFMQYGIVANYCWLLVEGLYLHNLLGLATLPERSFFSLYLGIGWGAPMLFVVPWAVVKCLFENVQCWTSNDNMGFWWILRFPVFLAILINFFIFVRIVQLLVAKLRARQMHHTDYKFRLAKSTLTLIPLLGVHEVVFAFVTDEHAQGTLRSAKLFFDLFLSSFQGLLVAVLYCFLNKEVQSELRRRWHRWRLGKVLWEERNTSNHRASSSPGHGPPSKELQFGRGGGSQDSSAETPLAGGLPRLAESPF
# Mus musculus [7] = test: Antidiabetic activity in insulin-resistant ob/ob mouse assessed as increase in plasma insulin level at 30 nmol/kg, sc administered 30 mins before glucose infusion measured after 30 to 180 mins of glucose challenge by intraperitoneal glucose tolerance test; type: functional, organism-based; method in brief: as §2
# Mus musculus [8] = test: Antidiabetic activity in insulin-resistant ob/ob mouse assessed as reduction in plasma glucose level at 30 nmol/kg, sc administered 30 mins before glucose infusion measured after 30 to 180 mins of glucose challenge by intraperitoneal glucose tolerance test; type: functional, organism-based; method in brief: as §2
# [9] = Agonist activity at PACAP receptor; type: functional
# [10] = Cmax in insulin-resistant ob/ob mouse at 300 nmol/kg, sc up to 24 hrs by LC-MS/MS analysis; type: ADME, organism-based; parameters: dose 300 nmol/kg, route subcutaneous; details: in vivo
# Method in brief: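 ob/ob mice dosed sc at 300 nmol/kg in 1:1 propylene glycol/20 mM sodium phosphate pH 7.4. Plasma sampled at 1, 2, 4, 6, 8 and 24 h and quantified by LC-MS/MS.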
# [11] = molecular target: T3, Parathyroid hormone/parathyroid hormone-related peptide receptor (Homo sapiens, UniProt Q03431); test: Agonist activity at PTHR; type: functional
# T3 sequence (Q03431 whole entry): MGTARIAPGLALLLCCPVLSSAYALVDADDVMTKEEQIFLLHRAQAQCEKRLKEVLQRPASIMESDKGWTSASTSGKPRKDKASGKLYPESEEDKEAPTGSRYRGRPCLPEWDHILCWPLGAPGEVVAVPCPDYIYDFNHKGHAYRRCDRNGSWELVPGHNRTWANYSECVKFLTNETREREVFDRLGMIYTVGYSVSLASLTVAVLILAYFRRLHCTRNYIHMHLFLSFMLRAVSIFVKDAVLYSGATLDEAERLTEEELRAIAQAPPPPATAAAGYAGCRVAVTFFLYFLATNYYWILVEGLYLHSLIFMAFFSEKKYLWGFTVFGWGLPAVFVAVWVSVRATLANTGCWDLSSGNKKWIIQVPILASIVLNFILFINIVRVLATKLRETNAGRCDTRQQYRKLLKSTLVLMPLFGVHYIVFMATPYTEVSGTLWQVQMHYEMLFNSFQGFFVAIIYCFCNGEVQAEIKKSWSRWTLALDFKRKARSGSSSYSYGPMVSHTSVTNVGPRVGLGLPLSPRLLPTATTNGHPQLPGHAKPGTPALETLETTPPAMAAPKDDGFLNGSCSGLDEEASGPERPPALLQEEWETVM
# Mus musculus [12] = test: Antidiabetic activity in insulin-resistant ob/ob mouse assessed as increase in plasma insulin level at 300 nmol/kg, sc administered 30 mins before glucose infusion measured after 60 mins of glucose challenge by intraperitoneal glucose tolerance test; type: functional, organism-based; method in brief: as §2
# Canis familiaris = test: Tmin in Beagle dog at 67 ug/kg, sc by LC-MS/MS analysis; type: ADME, organism-based, Canis lupus familiaris; details: in vivo, 0.067 mg/kg
# Mus musculus [13] = test: Antidiabetic activity in insulin-resistant ob/ob mouse assessed as reduction in plasma glucose level at 300 nmol/kg, sc administered 30 mins before glucose infusion measured after 30 to 180 mins of glucose challenge by intraperitoneal glucose tolerance test; type: functional, organism-based; method in brief: as §2
# [14] = molecular target: T4, Gastric inhibitory polypeptide receptor (Homo sapiens, UniProt P48546); test: Agonist activity at GIPR; type: functional
# T4 sequence (P48546 whole entry): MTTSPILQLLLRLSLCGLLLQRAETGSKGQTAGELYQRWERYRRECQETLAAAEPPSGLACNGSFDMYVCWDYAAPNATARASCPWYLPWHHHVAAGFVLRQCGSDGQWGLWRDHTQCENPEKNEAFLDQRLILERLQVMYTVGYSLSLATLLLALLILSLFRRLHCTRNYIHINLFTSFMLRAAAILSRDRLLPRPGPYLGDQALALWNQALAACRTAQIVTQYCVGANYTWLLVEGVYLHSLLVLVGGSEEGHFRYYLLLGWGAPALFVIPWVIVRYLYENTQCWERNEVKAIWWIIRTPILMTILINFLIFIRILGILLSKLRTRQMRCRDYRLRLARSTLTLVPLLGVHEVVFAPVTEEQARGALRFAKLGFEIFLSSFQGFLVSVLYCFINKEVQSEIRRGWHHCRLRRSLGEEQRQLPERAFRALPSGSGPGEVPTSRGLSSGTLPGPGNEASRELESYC
smiles,measurement,setting,value
C[C@H](NC(=O)[C@@H](N)Cc1cnc[nH]1)C(=O)N[C@@H](CCC(=O)O)C(=O)NCC(=O)N[C@H](C(=O)N[C@@H](Cc1ccccc1)C(=O)N[C@H](C(=O)N[C@@H](CO)C(=O)N[C@@H](CC(=O)O)C(=O)N[C@@H](Cc1ccc(-c2ccccc2)cc1)C(=O)N[C@@H](Cc1ccc(-c2ccccc2)cc1)C(N)=O)[C@@H](C)O)[C@@H](C)O,EC50,[1],545 nM
same,Activity,[2],inactive
same,Activity,[3],Active
CCc1cc(OC)ccc1-c1ccc(C[C@H](NC(=O)[C@H](CC(=O)O)NC(=O)[C@H](CO)NC(=O)[C@@H](NC(=O)[C@](C)(Cc2ccccc2)NC(=O)[C@@H](NC(=O)CNC(=O)[C@H](CCC(=O)O)NC(=O)[C@H](C)NC(=O)[C@@H](N)Cc2cnc[nH]2)[C@@H](C)O)[C@@H](C)O)C(=O)N[C@@H](Cc2ccc(-c3ccccc3C)cc2)C(N)=O)cc1 (H-HAEGT[αMeF]TSD[Bip(2'-Et-4'-OMe)][Bip(2'-Me)]-NH2),EC50,[1],2.4 nM
Cc1ccc(-c2ccc(C[C@H](NC(=O)[C@H](Cc3ccc(-c4ccccc4C)cc3)NC(=O)[C@H](CC(=O)O)NC(=O)[C@H](CO)NC(=O)[C@@H](NC(=O)[C@H](Cc3ccccc3)NC(=O)[C@@H](NC(=O)CNC(=O)[C@H](CCC(=O)O)NC(=O)[C@H](C)NC(=O)[C@@H](N)Cc3cnc[nH]3)[C@@H](C)O)[C@@H](C)O)C(N)=O)cc2)cc1,EC50,[1],95 nM
CCc1cc(OC)ccc1-c1ccc(C[C@H](NC(=O)[C@H](CC(=O)O)NC(=O)[C@H](CO)NC(=O)[C@@H](NC(=O)[C@](C)(Cc2ccccc2F)NC(=O)[C@@H](NC(=O)CNC(=O)[C@H](CCC(=O)O)NC(=O)C(C)(C)NC(=O)[C@@H](N)Cc2cnc[nH]2)[C@@H](C)O)[C@@H](C)O)C(=O)N[C@@H](Cc2ccc(-c3ccccc3C)cc2)C(N)=O)cc1 (H-H[Aib]EGT[αMePhe(2-F)]TSD[Bip(2'-Et-4'-OMe)][Bip(2'-Me)]-NH2),EC50,[4],2.4 nM
same,EC50,[5],> 10000 nM
same,IC50,[5],> 10000 nM
same,EC50,[1],0.087 nM
same,Activity,Mus musculus [6],Active
same,EC50,Glucagon receptor,> 10000 nM
same,IC50,Glucagon receptor,> 10000 nM
same,Activity,Mus musculus [7],Active
same,Activity,Mus musculus [8],Active
same,EC50,[9],> 10000 nM
same,IC50,[9],> 10000 nM
same,Cmax,[10],> 2000 nM
same,EC50,[11],> 10000 nM
same,IC50,[11],> 10000 nM
same,Activity,Mus musculus [12],Active
same,Tmin,Canis familiaris,8 h
same,Activity,Mus musculus [13],Active
same,EC50,[14],> 10000 nM
same,IC50,[14],> 10000 nM
C[C@H](NC(=O)[C@@H](N)Cc1cnc[nH]1)C(=O)N[C@@H](CCC(=O)O)C(=O)NCC(=O)N[C@H](C(=O)N[C@@H](Cc1ccccc1)C(=O)N[C@H](C(=O)N[C@@H](CO)C(=O)N[C@@H](CC(=O)O)C(=O)N[C@@H](Cc1ccc(-c2ccccc2)cc1)C(=O)N[C@@H](Cc1ccc(-c2ccc(F)cc2)cc1)C(N)=O)[C@@H](C)O)[C@@H](C)O,EC50,[1],430 nM
Cc1ccccc1-c1ccc(C[C@H](NC(=O)[C@H](Cc2ccc(-c3ccccc3C)cc2)NC(=O)[C@H](CC(=O)O)NC(=O)[C@H](CO)NC(=O)[C@@H](NC(=O)[C@H](Cc2ccccc2)NC(=O)[C@@H](NC(=O)CNC(=O)[C@H](CCC(=O)O)NC(=O)[C@H](C)NC(=O)[C@@H](N)Cc2cnc[nH]2)[C@@H](C)O)[C@@H](C)O)C(N)=O)cc1,EC50,[1],148 nM
Cc1cccc(-c2ccc(C[C@H](NC(=O)[C@H](Cc3ccc(-c4ccccc4C)cc3)NC(=O)[C@H](CC(=O)O)NC(=O)[C@H](CO)NC(=O)[C@@H](NC(=O)[C@H](Cc3ccccc3)NC(=O)[C@@H](NC(=O)CNC(=O)[C@H](CCC(=O)O)NC(=O)[C@H](C)NC(=O)[C@@H](N)Cc3cnc[nH]3)[C@@H](C)O)[C@@H](C)O)C(N)=O)cc2)c1,EC50,[1],87 nM
CCc1cc(OC)ccc1-c1ccc(C[C@H](NC(=O)[C@H](CC(=O)O)NC(=O)[C@H](CO)NC(=O)[C@@H](NC(=O)[C@](C)(Cc2ccccc2)NC(=O)[C@@H](NC(=O)CNC(=O)[C@H](CCC(=O)O)NC(=O)C(C)(C)NC(=O)[C@@H](N)Cc2cnc[nH]2)[C@@H](C)O)[C@@H](C)O)C(=O)N[C@@H](Cc2ccc(-c3ccccc3C)cc2)C(N)=O)cc1 (H-H[Aib]EGT[αMeF]TSD[Bip(2'-Et-4'-OMe)][Bip(2'-Me)]-NH2),EC50,[1],0.28 nM
C[C@H](NC(=O)[C@@H](N)Cc1cnc[nH]1)C(=O)N[C@@H](CCC(=O)O)C(=O)NCC(=O)N[C@H](C(=O)N[C@@H](Cc1ccccc1)C(=O)N[C@H](C(=O)N[C@@H](CO)C(=O)N[C@@H](CC(=O)O)C(=O)N[C@@H](Cc1ccc(-c2ccccc2)cc1)C(=O)N[C@@H](Cc1ccc(-c2ccccc2)cc1)C(=O)N[C@@H](Cc1ccc(-c2ccccc2)cc1)C(N)=O)[C@@H](C)O)[C@@H](C)O,EC50,[1],787 nM
CCCc1ccccc1-c1ccc(C[C@H](NC(=O)[C@H](CC(=O)O)NC(=O)[C@H](CO)NC(=O)[C@@H](NC(=O)[C@H](Cc2ccccc2)NC(=O)[C@@H](NC(=O)CNC(=O)[C@H](CCC(=O)O)NC(=O)[C@H](C)NC(=O)[C@@H](N)Cc2cnc[nH]2)[C@@H](C)O)[C@@H](C)O)C(=O)N[C@@H](Cc2ccc(-c3ccccc3C)cc2)C(N)=O)cc1,EC50,[1],93 nM
CCc1cc(OC)ccc1-c1ccc(C[C@H](NC(=O)[C@H](CC(=O)O)NC(=O)[C@H](CO)NC(=O)[C@@H](NC(=O)[C@H](Cc2ccccc2)NC(=O)[C@@H](NC(=O)CNC(=O)[C@H](CCC(=O)O)NC(=O)[C@H](C)NC(=O)[C@@H](N)Cc2cnc[nH]2)[C@@H](C)O)[C@@H](C)O)C(=O)N[C@@H](Cc2ccc(-c3ccccc3C)cc2)C(N)=O)cc1,EC50,[1],7 nM
